High-throughput results deposited in PubChem by several laboratories.
The list is not random: actives were taken first. Their share in the collection is about 2.1%.
PKA-R1A activ: activates the PKA-R1A holoenzyme complex | P00514+P68181 | PKA-R1A dissociation, Cy5-IP20 fluorescence polarization; scaled: DMSO 0%, 113 µM cGMP 100% | activation, % at 11.4 µM | 0.083% of 340,000 active;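 active = percent activation above the mean of all tested compounds plus 3 SD, cut at about 19% in these data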;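 also: higher means more PKAc released from R1A so a rise in polarization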
SR-BI DiI inh: inhibitors of mouse SR-BI mediated HDL lipid uptake; Q61009; ldlA[mSR-BI] CHO cells, DiI-HDL uptake fluorescence, 3 h; inhibition, % at 12.5 µM; 0.96% of 320,000 active;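 active = mean replicate inhibition of at least 70% and a set share of replicates each scoring 70 or more; inconclusive = meets just one of the two criteria; inactive = fails both criteria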;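 also: 0% = median of neutral control wells and 100% = median of positive control wells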
PKA-R2B act: activators of human PKA-R2B complex | P22694+P31323 | PKA-R2B holoenzyme dissociation, Cy5-IP20 fluorescence polarization; R2B truncated from residue 108, S112A mutant; 0% DMSO only, 100% 113 µM cGMP | activation, % at 11.4 µM | 0.079% of 340,000 active | AID 504700;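 active = activation above a cutoff set at the mean over all compounds plus 3 SD, cut at about 18% in these data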;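 also: higher means more holoenzyme dissociation and a rise in polarization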
Target sequence (P31323 whole entry, looked up, other chains not shown, the tested form may be a part): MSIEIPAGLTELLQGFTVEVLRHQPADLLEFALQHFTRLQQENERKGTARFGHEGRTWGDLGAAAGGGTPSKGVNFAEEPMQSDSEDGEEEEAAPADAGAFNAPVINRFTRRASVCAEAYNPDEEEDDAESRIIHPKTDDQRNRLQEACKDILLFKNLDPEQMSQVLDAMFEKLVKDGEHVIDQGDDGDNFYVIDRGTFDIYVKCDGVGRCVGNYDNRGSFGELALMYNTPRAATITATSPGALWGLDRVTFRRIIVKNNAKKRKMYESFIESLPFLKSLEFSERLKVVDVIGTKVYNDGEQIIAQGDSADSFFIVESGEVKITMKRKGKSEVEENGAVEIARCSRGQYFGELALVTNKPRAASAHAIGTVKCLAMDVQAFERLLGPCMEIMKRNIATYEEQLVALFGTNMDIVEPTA
SR-BI DiI-HDL act: enhances SR-BI lipid uptake from DiI-HDL. AID 504775. 0.096% of 320,000 active. activation, % at 12.5 µM. CHO ldlA[mSR-BI] cells, DiI-HDL uptake fluorescence, 3 h; 100 = double the neutral-control signal;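 active = mean replicate activation of at least 60% and every replicate at or above 60%; inconclusive = mean or all-replicate condition met, but not both; inactive = mean below 60% and not all replicates reaching 60%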;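 also: 0% = median plate neutral-control signal and 100% = twice that signal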
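material = CHO ldlA[mSR-BI] cells | medium = Ham's F12 with 0.5% BSA, HEPES 25 mM, pH 7.4 | reagent = fluorescent DiI-HDL, 10 µg/mL final | compound dosing = single-point compound dose | incubation = 3 h, 37 °C | measured by = bottom-read fluorescence, 550/595 nm | measure = HDL uptake via cellular fluorescence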
CDK5 p35 inh: CDK5/p35 (human) kinase inhibition; Recombinant CDK5/p35, ADP-Glo luminescence, 60 min; inhibition, % at 10 µM; AID 488839; 0.01% of 330,000 active;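 active = highest replicate inhibition of at least 50% and at least 75% of replicates reaching 50%; inconclusive = only one of the two criteria met; inactive = both criteria failed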;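 also: plate controls were DMSO neutral control for no effect and GW8510 at 10 µM for full effect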
dFosB act-1: mouse delta FosB homodimer activation; P13346; purified delta FosB, TAMRA-CDK5 oligo fluorescence polarization; percent of positive-control signal above neutral wells; activation, % at 25 µM; 0.99% of 340,000 active; AID 493131;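 active = mean activation above about 17%, with every replicate also reaching it, limit read from the data, passing the limit was not always enough; inconclusive = only one of the two conditions met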
dFosB act-2: activators of mouse delta FosB homodimer DNA binding; shares compounds with dFosB act-1; purified delta FosB, TAMRA-CDK5 oligo fluorescence polarization; normalised: neutral wells 0, positive control 100; activation, % at 24.9 µM; 2,400 tested, under 10 active; AID 588690;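 active = highest replicate activation at or above 34% and every replicate reaching that threshold; inconclusive = meets only one of the two criteria; inactive = meets neither criterion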;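 also: higher polarization means more probe DNA bound by delta FosB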
* hit, by the source's call; ? = inconclusive; . = no result given.

SMILES	PKA-R1A activ	SR-BI DiI inh	PKA-R2B act	SR-BI DiI-HDL act	CDK5 p35 inh	dFosB act-1	dFosB act-2
O=C(NC1CCN(Cc2ccc(Cl)c(Cl)c2)CC1)c1ccccc1	-6.5	0.4	0.2	-0.4	2.2	-6.5	.
COc1ccc(C(=O)Nc2cccc(-c3ccc4nncn4n3)c2)cc1OC	4.4	.	-7.7	.	1.0	-8.3	.
COc1ccc(Cl)cc1NC(=O)Cn1nnc(C(=O)NCc2ccc3c(c2)OCO3)c1N	-1.0	21.9	-1.7	-21.8	1.5	39.3*	-0.4
O=C(Cn1nnc(-c2ccccc2)n1)NNC(=O)c1ccc(Br)cc1	-11.0	-22.0	-12.8	22.0	2.1	36.4*	1.8
O=c1c(Cc2ccccc2)c(O)ccn1Cc1ccc2c(c1)OCO2	-10.5	-34.0	-3.8	34.0	0.7	37.5*	5.9
Cc1cc(NCCN2CCOCC2)n2nc(C)c(-c3ccccc3)c2n1	-12.7	-16.9	-11.0	16.8	0.2	-13.5	.
Cc1c(Cl)cccc1NC(=O)CNC(=O)C1CCN(C(=O)Nc2ccccc2)CC1	3.0	29.3	-2.4	-29.3	-4.8	24.4*	2.0
Oc1ccc(Br)cc1/C=N/n1c(C2CCCCC2)n[nH]c1=S	3.8	-4.1	7.5	4.1	-0.1	-8.9	.
CNC(=O)/C(C#N)=C/c1ccc(-c2ccccc2[N+](=O)[O-])o1	-17.0	29.2	-6.3	-29.2	2.1	4.8	.
Cc1nc2c(sc(=S)n2Cc2ccco2)c(=O)n1CC(=O)Nc1ccccc1F	-12.4	-8.1	-3.3	8.1	0.0	82.7*	-1.4
O=C(N/N=C/c1cc2c(cc1Cl)OCO2)c1ccncc1	0.6	29.0	-3.8	-29.0	1.0	-6.5	.
COc1ccc(CCN=Cc2c(C)[nH]n(-c3ccc([N+](=O)[O-])cc3)c2=O)cc1OC	3.7	-8.1	7.4	8.1	0.1	-2.2	.
CC(C)Oc1ccc(CNC(=O)Cn2c(=O)c3cccn3c3cccnc32)cc1	7.7	5.7	-1.3	-5.7	0.9	29.5*	8.1
O=C(Nc1cnc2ccccn2c1=O)c1ccc(Cl)cc1Cl	-4.5	1.5	-8.3	-1.5	2.9	19.1*	4.6
CCOc1ccc(C(=O)/C=C/Nc2ccc(S(=O)(=O)N=C(N)N)cc2)cc1	-6.6	-11.8	-3.8	11.8	1.0	34.2*	5.8
CCOC(=O)c1c(SCC(=O)Nc2nccs2)nc(C)c(C)c1C	5.6	24.9	0.7	-24.9	0.0	-4.8	.
C=CCN1C(=O)C(Cc2ccc(OC)cc2)SC1=Nc1ccc(C(=O)O)cc1 (configuration not stated)	-4.2	-6.8	-1.9	6.8	0.2	2.7	.
CCOC(=O)c1c(N2C(=O)Nc3cc(Cl)c(Cl)cc3N2O)sc2c1CCCCC2	2.0	28.7	-0.8	-28.7	-0.2	-2.7	.
COc1cc2c(cc1OC)C(C)N(C(=O)c1cc3c(=O)oc4ccc(C)cc4c3s1)CC2 (configuration not stated)	6.0	-7.0	1.6	7.0	0.7	41.0*	4.5
Cc1ccc(N(C(=O)c2csnn2)C(C(=O)NC2CCCC2)c2cccnc2)c(C)c1 (configuration not stated)	-9.5	.	0.8	.	2.8	-7.8	.
Cc1cc(OCc2nc(-c3ccc(NC(=O)c4cccnc4)cc3)no2)ccc1Cl	-6.2	32.0	5.7	-32.0	0.4	78.1*	-0.9
CCc1ccc(-c2cc(C)no2)cc1S(=O)(=O)N1CCOc2ccccc21	-5.9	26.4	8.2	-26.4	-1.4	-13.0	.
CCOc1ccccc1NC(=O)c1cc(C(=O)c2cc(Br)ccc2O)coc1=N	2.5	60.2	3.0	-60.2	-0.5	33.0*	3.9
CC(NC(=O)COC(=O)c1cc2ccccc2cc1O)c1ccccc1 (configuration not stated)	0.5	-9.3	-2.9	9.3	0.6	24.0*	1.1
